Source: article PMC7760462 (ACS Central Science, 2020)
pIC50: −log10 of the molar value. In brackets after ≈: the same amount, converted by molar mass.

Legend:
[1] = test system: RAW 264.7 macrophages; assay: MTT cell viability assay; assay type: cell-based; conditions: Mus musculus, RAW264.7, 24 h, read-out: IC50, RAW
[2] = by previous studies; cited from earlier work
[3] = test system: VRE (ATCC51858); assay: Antimicrobial activity against extracellular bacteria; assay type: cell-based, vancomycin-resistant enterococci; conditions: Enterococcus, 18 h, read-out: extracellular MIC, VRE
[4] = test system: S. aureus (ATCC12608); assay: Characterization of cell wall inhibition by SEM; assay type: cell-based, Staphylococcus aureus; conditions: S. aureus treated 12 h at drug/bacteria ratio equivalent to MIC determination
How it was run: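 S. aureus ATCC12608 was treated with the test compound, with PBS, free vancomycin and the unconjugated polypeptide as comparators. Cell wall morphology was then examined by scanning electron microscopy.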

[5] = test system: kidney of MRSA-infected mice; assay: Kidney histology analysis; assay type: in vivo, mice (CD1-IGS); conditions: 72 h after infection (Figure 5e)
How it was run: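 Mice were infected with MRSA USA100 (2 × 10^7 CFU) by tail-vein injection at 0 h. They received intraperitoneal PBS, vancomycin (100 mg/kg), test compound (72 mg/kg) or unconjugated polypeptide (50 mg/kg, molar equivalent) at 24 and 36 h. Mice were sacrificed at 72 h, and kidneys were H&E-stained for granulomatous foci, immune-cell infiltration and tubular necrosis.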

[6] = test system: MRSA (USA100); assay: Antimicrobial activity against extracellular bacteria; assay type: cell-based, methicillin-resistant Staphylococcus aureus; conditions: Staphylococcus aureus, MRSA|USA100, 18 h, read-out: extracellular MIC, MRSA
[7] = test system: bacteria exposed to subinhibitory concentrations; assay: Resistance test by serial passage; assay type: cell-based

CN[C@H](CC(C)C)C(=O)N[C@H]1C(=O)N[C@@H](CC(N)=O)C(=O)N[C@H]2C(=O)N[C@H]3C(=O)N[C@H](C(=O)N[C@H](C(=O)O)c4cc(O)cc(O)c4-c4cc3ccc4O)[C@H](O)c3ccc(c(Cl)c3)Oc3cc2cc(c3O[C@@H]2O[C@H](CO)[C@@H](O)[C@H](O)[C@H]2O[C@H]2C[C@](C)(N)[C@H](O)[C@H](C)O2)Oc2ccc(cc2Cl)[C@H]1O [Van, vancomycin]
pIC50 [1]: < 3.15
serum Cmax [2]: ~50 µg/mL
MIC [3]: 176 µM (≈ 255 µg/mL)
cell wall appearance by SEM [4]: damaged bacterial cell wall
granulomatous foci in kidney (H&E) [5]: almost no granulomatous foci
MIC [6]: 0.69 µM (≈ 1 µg/mL)
resistance induction, change in MIC ([7]; over/after 20 passages at subinhibitory concentration): tripling
resistance induction, change in MIC ([7]; within 5 passages at subinhibitory concentration): MIC doubling
